Laboratory results as given in ChEMBL document CHEMBL2417431, “Synthesis and evaluation of hetero- and homodimers of ribosome-targeting antibiotics: antimicrobial activity, in vitro inhibition of translation, and drug resistance” (J Med Chem, 2013).
Converted amounts (≈) assume the structure as drawn.

Legend:
[1] = test system: Staphylococcus aureus; assay: Antibacterial activity against Staphylococcus aureus expressing NorA by double-dilution technique; format: functional
Procedure, shortened: (§1)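 Double-dilution series of each compound against each strain, reported as MIC. Runs done in duplicate or triplicate.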

[2] = test system: Listeria monocytogenes; assay: Antibacterial activity against Listeria monocytogenes ATCC 19115 by double-dilution technique; format: functional; procedure, shortened: as §1
[3] = test system: Staphylococcus aureus; assay: Antibacterial activity against Staphylococcus aureus ATCC 29213 by double-dilution technique; format: functional; procedure, shortened: as §1
[4] = test system: Escherichia coli; assay: Antibacterial activity against Escherichia coli MC1061 by double-dilution technique; format: functional; procedure, shortened: as §1
[5] = test system: Mycolicibacterium smegmatis; assay: Antibacterial activity against Mycobacterium smegmatis str. MC2 155 by double-dilution technique; format: functional
[6] = test system: Bacillus subtilis; assay: Antibacterial activity against Bacillus subtilis 168 by double-dilution technique; format: functional; procedure, shortened: as §1
[7] = test system: Streptococcus pyogenes; assay: Antibacterial activity against Streptococcus pyogenes Serotype M12 MGAS9429 by double-dilution technique; format: functional
Procedure, shortened: (§2)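 MIC measured against each bacterial strain using a double-dilution series of each compound. Every determination was run in duplicate or triplicate.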

[8] = test system: Staphylococcus epidermidis; assay: Antibacterial activity against biofilm negative Staphylococcus epidermidis ATCC 12228 by double-dilution technique; format: functional; procedure, shortened: as §2
[9] = test system: Bacillus subtilis; assay: Antibacterial activity against Bacillus subtilis 168 harboring AAC(6')/APH(2'')-pRB374 by double-dilution technique; format: functional
[10] = test system: Bacillus cereus; assay: Antibacterial activity against Bacillus cereus ATCC 11778 by double-dilution technique; format: functional; procedure, shortened: as §2
[11] = test system: Bacillus anthracis; assay: Antibacterial activity against Bacillus anthracis 34F2 Sterne by double-dilution technique; format: functional; procedure, shortened: as §1
[12] = test system: Haemophilus influenzae; assay: Antibacterial activity against Haemophilus influenzae ATCC 51907 by double-dilution technique; format: functional; procedure, shortened: as §2
[13] = test system: Escherichia coli; assay: Inhibition of protein synthesis in Escherichia coli S30 extracts after 90 mins by coupled transcription/translation assay; format: functional; details: 1.5 h
Procedure, shortened: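 E. coli extract coupled transcription/translation with luciferase reporter. Reactions with varying compound concentrations ran 90 min at 37 °C, were chilled on ice, then diluted in Tris-phosphate pH 7.8 buffer containing DTT, glycerol, Triton X-100 and BSA. Luminescence was read immediately after adding luciferase reagent. IC50 came from concentration-response fits of at least two independent experiments.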

[14] = Drug metabolism assessed as enhanced intracellular survival protein (unknown origin)-mediated conversion at 100 uM by micro plate reader analysis relative to tobramycin; format: ADME
Procedure, shortened: (§3)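 Ellman assay: CoASH release coupled to DTNB (2 mM), read at 412 nm every 30 s for 1 h at 25 °C. Compound at 100 μM. Conditions by enzyme: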

[15] = Drug metabolism assessed as aminoglycoside 3-N-acetyltransferase AAC(3)-IV (unknown origin)-mediated conversion at 100 uM by micro plate reader analysis relative to tobramycin; format: ADME; procedure, shortened: as §3
[16] = Drug metabolism assessed as aminoglycoside 2'-N-acetyltransferase Ic (unknown origin)-mediated conversion at 100 uM by micro plate reader analysis relative to tobramycin; format: ADME; procedure, shortened: as §3

Structure (SMILES) | MIC [1] [µg/mL] | MIC [2] [µg/mL] | MIC [3] [µg/mL] | MIC [4] [µg/mL] | MIC [5] [µg/mL] | MIC [6] [µg/mL] | MIC [7] [µg/mL] | MIC [8] [µg/mL] | MIC [9] [µg/mL] | MIC [10] [µg/mL] | MIC [11] [µg/mL] | MIC [12] [µg/mL] | IC50 [13] [µM] | fold change (FC) [14] | fold change (FC) [15] | fold change (FC) [16]
CCC[C@@H]1C[C@@H](C(=O)N[C@H]([C@H]2O[C@H](SC)[C@H](O)[C@@H](O)[C@H]2O)[C@@H](C)SCCOCCSSCCOCCSCC(=O)N[C@@H](CO)[C@H](O)c2ccc([N+](=O)[O-])cc2)N(C)C1 | < 0.3 | 4.7 (≈ 5.14 µM) | 0.6 (≈ 0.656 µM) | 4.7 (≈ 5.14 µM) | 18.8 (≈ 20.5 µM) | 2.3 (≈ 2.51 µM) | > 128 | 2 (≈ 2.19 µM) | > 150 | 2.3 (≈ 2.51 µM) | < 0.3 | 150 (≈ 164 µM) | 18.3 |  |  | 
CCC[C@@H]1C[C@@H](C(=O)N[C@H]([C@H]2O[C@H](SC)[C@H](O)[C@@H](O)[C@H]2O)[C@@H](C)SCCOCCSCC(=O)N[C@H](CO)[C@H](O)c2ccc([N+](=O)[O-])cc2)N(C)C1 | 18.8 (≈ 24.1 µM) | 75 (≈ 96.3 µM) | 18.8 (≈ 24.1 µM) | 9.4 (≈ 12.1 µM) | > 150 | 18.8 (≈ 24.1 µM) | > 128 | 4 (≈ 5.13 µM) | > 150 | 18.8 (≈ 24.1 µM) | 2.3 (≈ 2.95 µM) | 75 (≈ 96.3 µM) | 14.7 |  |  | 
NC[C@H]1O[C@H](O[C@H]2[C@H](O)[C@@H](O[C@@H]3O[C@H](CSCCOCCSSCCOCCSCC(=O)N[C@H](CO)[C@H](O)c4ccc([N+](=O)[O-])cc4)[C@@H](O)[C@H](N)[C@H]3O)[C@H](N)C[C@@H]2N)[C@H](N)C[C@@H]1O | 9.4 (≈ 9.63 µM) | 18.8 (≈ 19.3 µM) | 150 (≈ 154 µM) | 4.7 (≈ 4.81 µM) | 4.7 (≈ 4.81 µM) | 4.7 (≈ 4.81 µM) | 16 (≈ 16.4 µM) | 16 (≈ 16.4 µM) | 150 (≈ 154 µM) | 150 (≈ 154 µM) | 75 (≈ 76.8 µM) | 37.5 (≈ 38.4 µM) | 1 | 2.6 | 1.4 | 1.6
NC[C@H]1O[C@H](O[C@H]2[C@H](O)[C@@H](O[C@@H]3O[C@H](CSCCOCCSCC(=O)N[C@H](CO)[C@H](O)c4ccc([N+](=O)[O-])cc4)[C@@H](O)[C@H](N)[C@H]3O)[C@H](N)C[C@@H]2N)[C@H](N)C[C@@H]1O | > 150 | > 150 | > 150 | > 150 | 18.8 (≈ 22.4 µM) | 150 (≈ 179 µM) | 8 (≈ 9.52 µM) | 8 (≈ 9.52 µM) | > 150 | > 150 | > 150 | 150 (≈ 179 µM) | 1.49 | 2.9 | 1.8 | 2
O=C(CSCCOCCSSCCOCCSCC(=O)N[C@H](CO)[C@H](O)c1ccc([N+](=O)[O-])cc1)N[C@H](CO)[C@H](O)c1ccc([N+](=O)[O-])cc1 | > 150 | 9.4 (≈ 12.1 µM) | 0.6 (≈ 0.77 µM) | 18.8 (≈ 24.1 µM) | > 150 | 150 (≈ 193 µM) | > 128 | > 64 | > 150 | 75 (≈ 96.3 µM) | 75 (≈ 96.3 µM) | 150 (≈ 193 µM) | 25.6 |  |  | 
O=C(CSCCOCCSCC(=O)N[C@H](CO)[C@H](O)c1ccc([N+](=O)[O-])cc1)N[C@H](CO)[C@H](O)c1ccc([N+](=O)[O-])cc1 | > 150 | > 150 | > 150 | > 150 | > 150 | > 150 | > 128 | > 64 | > 150 | > 150 | > 150 | > 150 | 32.9 |  |  | 
NC[C@H]1O[C@H](O[C@H]2[C@H](O)[C@@H](O[C@@H]3O[C@H](CSCCOCCSSCCOCCSC[C@H]4O[C@@H](O[C@@H]5[C@@H](O)[C@H](O[C@H]6O[C@H](CN)[C@@H](O)C[C@H]6N)[C@@H](N)C[C@H]5N)[C@H](O)[C@@H](N)[C@@H]4O)[C@@H](O)[C@H](N)[C@H]3O)[C@H](N)C[C@@H]2N)[C@H](N)C[C@@H]1O | 9.4 (≈ 8.01 µM) | 37.5 (≈ 32 µM) | 37.5 (≈ 32 µM) | 18.8 (≈ 16 µM) | 2.3 (≈ 1.96 µM) | 0.6 (≈ 0.511 µM) | 64 (≈ 54.5 µM) | 16 (≈ 13.6 µM) | 37.5 (≈ 32 µM) | 75 (≈ 63.9 µM) | 37.5 (≈ 32 µM) | 9.4 (≈ 8.01 µM) | 0.27 | 4.1 | 2 | 2.4
CCC[C@@H]1C[C@@H](C(=O)N[C@H]([C@H]2O[C@H](SC)[C@H](O)[C@@H](O)[C@H]2O)[C@@H](C)SCCOCCSSCCOCCS[C@H](C)[C@H](NC(=O)[C@@H]2C[C@@H](CCC)CN2C)[C@H]2O[C@H](SC)[C@H](O)[C@@H](O)[C@H]2O)N(C)C1 | 0.6 (≈ 0.571 µM) | 4.7 (≈ 4.47 µM) | 0.6 (≈ 0.571 µM) | 9.4 (≈ 8.94 µM) | 18.8 (≈ 17.9 µM) | 2.3 (≈ 2.19 µM) | > 128 | 1 (≈ 0.951 µM) | > 150 | 2.3 (≈ 2.19 µM) | 2.3 (≈ 2.19 µM) | 37.5 (≈ 35.7 µM) | 6.1 |  |  | 
O=C(CSCCOCCS)N[C@H](CO)[C@H](O)c1ccc([N+](=O)[O-])cc1 | > 150 | > 150 | > 150 | 37.5 (≈ 96 µM) | > 150 | > 150 | 128 (≈ 328 µM) | > 128 | > 150 | 150 (≈ 384 µM) | 150 (≈ 384 µM) | > 150 | 48.7 |  |  | 
CCC[C@@H]1C[C@@H](C(=O)N[C@H]([C@H]2O[C@H](SC)[C@H](O)[C@@H](O)[C@H]2O)[C@@H](C)SCCOCCS)N(C)C1 | 1.2 (≈ 2.28 µM) | 37.5 (≈ 71.2 µM) | 4.7 (≈ 8.92 µM) | 37.5 (≈ 71.2 µM) | 75 (≈ 142 µM) | 9.4 (≈ 17.8 µM) | 2 (≈ 3.8 µM) | 4 (≈ 7.59 µM) | > 150 | 9.4 (≈ 17.8 µM) | 2.3 (≈ 4.37 µM) | 75 (≈ 142 µM) | > 100 |  |  | 
NC[C@H]1O[C@H](O[C@H]2[C@H](O)[C@@H](O[C@@H]3O[C@H](CSCCOCCS)[C@@H](O)[C@H](N)[C@H]3O)[C@H](N)C[C@@H]2N)[C@H](N)C[C@@H]1O | 18.8 (≈ 32 µM) | 18.8 (≈ 32 µM) | 75 (≈ 128 µM) | 18.8 (≈ 32 µM) | 2.3 (≈ 3.91 µM) | 2.3 (≈ 3.91 µM) | 128 (≈ 218 µM) | 16 (≈ 27.2 µM) | 75 (≈ 128 µM) | 150 (≈ 255 µM) | 37.5 (≈ 63.8 µM) | 37.5 (≈ 63.8 µM) | 0.43 |  |  | 
CCC[C@@H]1C[C@@H](C(=O)NC([C@H]2O[C@H](SC)[C@H](O)[C@@H](O)[C@H]2O)[C@@H](C)SCCOCCSSCCOCCSC[C@H]2O[C@@H](O[C@@H]3[C@@H](O)[C@H](O[C@H]4O[C@H](CN)[C@@H](O)C[C@H]4N)[C@@H](N)C[C@H]3N)C(O)[C@@H](N)[C@@H]2O)N(C)C1 (single isomer, unassigned) | 4.7 (≈ 4.22 µM) | 18.8 (≈ 16.9 µM) | 2.3 (≈ 2.07 µM) | 4.7 (≈ 4.22 µM) | 4.7 (≈ 4.22 µM) | 1.2 (≈ 1.08 µM) | 64 (≈ 57.5 µM) | 2 (≈ 1.8 µM) | 150 (≈ 135 µM) | 9.4 (≈ 8.45 µM) | 2.3 (≈ 2.07 µM) | 75 (≈ 67.4 µM) | 0.98 | 2.6 | 1.4 | 1.6
O=C(N[C@H](CO)[C@H](O)c1ccc([N+](=O)[O-])cc1)C(Cl)Cl [CHLORAMPHENICOL] | 4.7 (≈ 14.5 µM) | 9.4 (≈ 29.1 µM) | 9.4 (≈ 29.1 µM) | < 0.3 | 18.8 (≈ 58.2 µM) | 2.3 (≈ 7.12 µM) | 4 (≈ 12.4 µM) | 8 (≈ 24.8 µM) | 1.2 (≈ 3.71 µM) | 4.7 (≈ 14.5 µM) | 4.7 (≈ 14.5 µM) | 0.6 (≈ 1.86 µM) | 6.4 |  |  | 
CCC[C@@H]1C[C@@H](C(=O)N[C@@H]([C@H]2O[C@H](SC)[C@H](O)[C@@H](O)[C@H]2O)[C@H](C)Cl)N(C)C1 [CLINDAMYCIN] |  | 4.7 (≈ 11.1 µM) |  | 2.3 (≈ 5.41 µM) | 9.4 (≈ 22.1 µM) |  | 1 (≈ 2.35 µM) | 1 (≈ 2.35 µM) | > 150 |  | < 0.3 | 4.7 (≈ 11.1 µM) | 18.1 |  |  | 
NC[C@H]1O[C@H](O[C@H]2[C@H](O)[C@@H](O[C@H]3O[C@H](CO)[C@@H](O)[C@H](N)[C@H]3O)[C@H](N)C[C@@H]2N)[C@H](N)C[C@@H]1O [TOBRAMYCIN] | 9.4 (≈ 20.1 µM) | 18.8 (≈ 40.2 µM) | 37.5 (≈ 80.2 µM) | 9.4 (≈ 20.1 µM) | 0.6 (≈ 1.28 µM) | 2.3 (≈ 4.92 µM) | 64 (≈ 137 µM) | 0.3 (≈ 0.642 µM) | 9.4 (≈ 20.1 µM) | 75 (≈ 160 µM) | 9.4 (≈ 20.1 µM) | 18.8 (≈ 40.2 µM) | 0.015 |  |  | 
